In brackets after ≈: the same amount, converted by molar mass.
Experiments:
[1] = test system: Staphylococcus aureus; experiment: Antibacterial activity against Staphylococcus aureus harboring FtsZ G196A mutant by broth microdilution method; assay type: functional
Procedure, shortened: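 S. aureus ATCC 29213 derivative with G196A substitution in FtsZ; MIC by broth microdilution following CLSI guidelines; reported in µg/mL.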

[2] = molecular target: T1, Cell division protein FtsZ (Staphylococcus aureus) (UniProt P0A031); experiment: Inhibition of Staphylococcus aureus ATCC 29213 FtsZ-mediated cell division phenotype
T1 sequence (whole entry): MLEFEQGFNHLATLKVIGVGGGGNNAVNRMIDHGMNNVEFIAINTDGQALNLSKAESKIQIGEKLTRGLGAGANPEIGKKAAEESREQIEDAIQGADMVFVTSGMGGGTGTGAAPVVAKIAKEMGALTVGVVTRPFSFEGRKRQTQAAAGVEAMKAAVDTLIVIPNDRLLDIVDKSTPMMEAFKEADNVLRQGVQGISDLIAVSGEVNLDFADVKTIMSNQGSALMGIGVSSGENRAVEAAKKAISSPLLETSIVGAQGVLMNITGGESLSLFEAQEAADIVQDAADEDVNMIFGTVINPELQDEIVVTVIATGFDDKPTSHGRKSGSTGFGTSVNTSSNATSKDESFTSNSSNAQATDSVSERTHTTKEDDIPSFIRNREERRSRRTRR
Procedure, shortened: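 S. aureus ATCC 29213 cell division inhibition assay run alongside MIC testing; value is the lowest concentration at which an inhibition of cell division phenotype was seen (µg/mL).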

[3] = test system: Staphylococcus aureus; experiment: Antibacterial activity against Staphylococcus aureus ATCC 29213 by broth microdilution method; assay type: functional
Procedure, shortened: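 Broth microdilution MIC per CLSI guidelines against S. aureus ATCC 29213; MIC in µg/mL.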

[4] = Kinetic solubility of the compound in PBS buffer at pH 7.4 after 24 hrs by turbidimetric method; assay type: physicochemical; settings: read-out: Kinetic_solubility
Procedure, shortened: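 Turbidimetric: doubling dilutions in DMSO diluted twenty-fold into PBS pH 7.4, equilibrated 24 h at room temperature, absorbance read at 620 nm. Value is highest concentration with no measurable precipitate.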

[5] = Half life in Balb/c mouse at 3 mg/kg, iv by LC-MS/MS analysis; assay type: ADME, organism-based; design: dose 3 mg/kg, route intravenous; settings: in vivo
[6] = Clearance in Balb/c mouse at 3 mg/kg, iv by LC-MS/MS analysis; assay type: ADME, organism-based; design: dose 3 mg/kg, route intravenous; settings: in vivo
[7] = AUC in Balb/c mouse at 3 mg/kg, iv by LC-MS/MS analysis; assay type: ADME, organism-based; design: dose 3 mg/kg, route intravenous; settings: plasma
[8] = Volume of distribution in Balb/c mouse at 3 mg/kg, iv by LC-MS/MS analysis; assay type: ADME, organism-based; design: dose 3 mg/kg, route intravenous; settings: in vivo
[9] = Initial plasma concentration in Balb/c mouse at 3 mg/kg, iv by LC-MS/MS analysis; assay type: ADME, organism-based; design: dose 3 mg/kg, route intravenous

Compound	MIC [1] [µg/mL]	MIC [2] [µg/mL]	MIC [3] [µg/mL]	other results
COc1ccc(-c2nc(COc3ccc(F)c(C(N)=O)c3F)oc2C2CC2)cc1	> 64	0.12 (≈ 0.3 µM)	0.12 (≈ 0.3 µM)	
NC(=O)c1c(F)ccc(O[C@H](CO)c2nc(-c3ccc(C(F)(F)F)cc3)c(Br)o2)c1F	4 (≈ 7.89 µM)	0.25 (≈ 0.493 µM)	0.12 (≈ 0.237 µM)	
CCOc1oc(COc2ccc(F)c(C(N)=O)c2F)nc1-c1ccc(Cl)cc1	> 64	0.03 (≈ 0.0734 µM)	0.06 (≈ 0.147 µM)	
COc1ccc(-c2coc(COc3ccc(F)c(C(N)=O)c3F)n2)cc1	> 64	2 (≈ 5.55 µM)	2 (≈ 5.55 µM)	
NC(=O)c1c(F)ccc(OCc2nc(-c3ccc(Cl)cc3)c(CO)o2)c1F	> 64	8 (≈ 20.3 µM)	8 (≈ 20.3 µM)	
Cc1oc(COc2ccc(F)c(C(N)=O)c2F)nc1-c1ccc(Cl)cc1	> 64	0.5 (≈ 1.32 µM)	0.5 (≈ 1.32 µM)	
COc1ccc(-c2nc(COc3ccc(F)c(C(N)=O)c3F)oc2-c2ccccc2)cc1	> 64	0.12 (≈ 0.275 µM)	0.12 (≈ 0.275 µM)	
Cc1nnc(CC(Oc2ccc(F)c(C(N)=O)c2F)c2nc(-c3ccc(C(F)(F)F)cc3)c(Br)o2)o1 (racemic)		16 (≈ 27.9 µM)	8 (≈ 14 µM)	
NC(=O)c1c(F)ccc(OC(CO)c2nc(-c3ccc(Cl)cc3)c(Br)o2)c1F (racemic)		0.25 (≈ 0.528 µM)	0.25 (≈ 0.528 µM)	
NC(=O)c1c(F)ccc(OC(CCCO)c2nc(-c3ccc(C(F)(F)F)cc3)c(Br)o2)c1F (racemic)		1 (≈ 1.87 µM)	1 (≈ 1.87 µM)	solubility kinetic at 24 h [4]: 50 µg/mL (≈ 93.4 µM)
NC(=O)c1c(F)ccc(OC(COC(=O)CCC(=O)O)c2nc(-c3ccc(C(F)(F)F)cc3)c(Br)o2)c1F (racemic)				solubility kinetic at 24 h [4]: 200 µg/mL (≈ 329 µM)
NC(=O)c1c(F)ccc(OC(COC(=O)NCCc2c[nH]cn2)c2nc(-c3ccc(C(F)(F)F)cc3)c(Br)o2)c1F (racemic)				solubility kinetic at 24 h [4]: 100 µg/mL (≈ 155 µM)
COc1oc(COc2ccc(F)c(C(N)=O)c2F)nc1-c1ccc(Cl)cc1		0.5 (≈ 1.27 µM)	0.5 (≈ 1.27 µM)	
NC(=O)c1c(F)ccc(OC(CCC(=O)O)c2nc(-c3ccc(C(F)(F)F)cc3)c(Br)o2)c1F (racemic)		8 (≈ 14.6 µM)	8 (≈ 14.6 µM)	solubility kinetic at 24 h [4]: 400 µg/mL (≈ 728 µM)
CN(C)CCC(Oc1ccc(F)c(C(N)=O)c1F)c1nc(-c2ccc(C(F)(F)F)cc2)c(Br)o1 (racemic)		16 (≈ 29.2 µM)	8 (≈ 14.6 µM)	
NC(=O)c1c(F)ccc(OC(COC(=O)NCC(=O)O)c2nc(-c3ccc(C(F)(F)F)cc3)c(Br)o2)c1F (racemic)				solubility kinetic at 24 h [4]: 800 µg/mL (≈ 1320 µM)
NC(=O)c1c(F)ccc(OCc2nc3cc(Cl)cnc3s2)c1F	> 64	0.5 (≈ 1.41 µM)	1 (≈ 2.81 µM)	
NC(=O)c1c(F)ccc(OC(COC(=O)Nc2nnn[nH]2)c2nc(-c3ccc(C(F)(F)F)cc3)c(Br)o2)c1F (racemic)				solubility kinetic at 24 h [4]: 800 µg/mL (≈ 1290 µM)
NC(=O)c1c(F)ccc(OCc2nc(-c3ccc(OC(F)(F)F)cc3)c(I)o2)c1F	> 64	0.06 (≈ 0.111 µM)	0.06 (≈ 0.111 µM)	
NC(=O)c1c(F)ccc(OCc2nc(-c3ccc(Cl)cc3)c(Br)o2)c1F	2 (≈ 4.51 µM)	0.03 (≈ 0.0676 µM)	0.06 (≈ 0.135 µM)	
NC(=O)c1c(F)ccc(OC(COC(=O)N2CCNCC2)c2nc(-c3ccc(C(F)(F)F)cc3)c(Br)o2)c1F (racemic)				solubility kinetic at 24 h [4]: 200 µg/mL (≈ 323 µM)
CC(C)(Oc1ccc(F)c(C(N)=O)c1F)c1nc(-c2ccc(Cl)cc2)c(Br)o1			> 64	
NC(=O)c1c(F)ccc(OC(COC(=O)NCCN2CCCC2)c2nc(-c3ccc(C(F)(F)F)cc3)c(Br)o2)c1F (racemic)				solubility kinetic at 24 h [4]: 400 µg/mL (≈ 618 µM)

Compound	MIC [1] [µg/mL]	MIC [2] [µg/mL]	MIC [3] [µg/mL]	other results
CNCCNC(=O)OCC(Oc1ccc(F)c(C(N)=O)c1F)c1nc(-c2ccc(C(F)(F)F)cc2)c(Br)o1 (racemic)				solubility kinetic at 24 h [4]: 200 µg/mL (≈ 329 µM)
NC(=O)c1c(F)ccc(OCc2nc(-c3ccc(Cl)cc3)c(N)o2)c1F	> 64	> 64	> 64	
NC(=O)c1c(F)ccc(OC(COP(=O)(O)O)c2nc(-c3ccc(C(F)(F)F)cc3)c(Br)o2)c1F (racemic)				solubility kinetic at 24 h [4]: > 800 µg/mL
NC(=O)c1c(F)ccc(OCc2nc(-c3ccccc3)co2)c1F	> 64	16 (≈ 48.4 µM)	16 (≈ 48.4 µM)	
CC(Oc1ccc(F)c(C(N)=O)c1F)c1nc(-c2ccc(OC(F)(F)F)cc2)c(Cl)o1 (racemic)		0.25 (≈ 0.54 µM)	0.12 (≈ 0.259 µM)	half-life [5]: 1.32 h; clearance [6]: 31 mL/min/kg; AUC [7]: 1600 ng·h/mL; Vd [8]: 3.5 L/kg; C0 [9]: 2100 ng/mL
CC(=O)OCC(Oc1ccc(F)c(C(N)=O)c1F)c1nc(-c2ccc(C(F)(F)F)cc2)c(Br)o1 (racemic)		0.5 (≈ 0.91 µM)	0.5 (≈ 0.91 µM)	solubility kinetic at 24 h [4]: 25 µg/mL (≈ 45.5 µM)
CCC(Oc1ccc(F)c(C(N)=O)c1F)c1nc(-c2ccc(Cl)cc2)c(Br)o1 (racemic)		1 (≈ 2.12 µM)	2 (≈ 4.24 µM)	
N#Cc1oc(COc2ccc(F)c(C(N)=O)c2F)nc1-c1ccc(C(F)(F)F)cc1	> 64	4 (≈ 9.45 µM)	2 (≈ 4.72 µM)	
NC(=O)c1c(F)ccc(OCc2nc(-c3ccc(OC(F)(F)F)cc3)c(Br)o2)c1F	2 (≈ 4.06 µM)	0.03 (≈ 0.0608 µM)	0.06 (≈ 0.122 µM)	
C=CCc1oc(COc2ccc(F)c(C(N)=O)c2F)nc1-c1ccc(Cl)cc1	> 64	0.06 (≈ 0.148 µM)	0.06 (≈ 0.148 µM)	
COc1ccc(-c2nc(COc3ccc(F)c(C(N)=O)c3F)oc2-c2cncs2)cc1		2 (≈ 4.51 µM)	2 (≈ 4.51 µM)	
NC(=O)c1c(F)ccc(OCc2nc(-c3ccc(Cl)cc3)c(CCCO)o2)c1F	> 64	2 (≈ 4.73 µM)	2 (≈ 4.73 µM)	
NC(=O)c1c(F)ccc(OCc2nc(-c3ccc(O)cc3)co2)c1F	> 64	8 (≈ 23.1 µM)	8 (≈ 23.1 µM)	
NC(=O)c1c(F)ccc(OCc2nc(-c3ccc(OC(F)(F)F)cc3)c(C(F)(F)F)o2)c1F	> 64	0.5 (≈ 1.04 µM)	0.5 (≈ 1.04 µM)	
NC(=O)c1c(F)ccc(OC(CC(O)CO)c2nc(-c3ccc(C(F)(F)F)cc3)c(Br)o2)c1F (racemic)		0.5 (≈ 0.907 µM)	0.5 (≈ 0.907 µM)	solubility kinetic at 24 h [4]: 100 µg/mL (≈ 181 µM)
NC(=O)c1c(F)ccc(OCc2nc(-c3ccc(OC(F)(F)F)cc3)c(Cl)o2)c1F	8 (≈ 17.8 µM)	0.12 (≈ 0.267 µM)	0.12 (≈ 0.267 µM)	
NC(=O)c1c(F)ccc(OCc2nc(-c3ccc(C(F)(F)F)cc3)c(Br)o2)c1F	4 (≈ 8.38 µM)	0.12 (≈ 0.251 µM)	0.12 (≈ 0.251 µM)	solubility kinetic at 24 h [4]: 12.5 µg/mL (≈ 26.2 µM)
NC(=O)c1c(F)ccc(OCc2nc(-c3ccc(Cl)cc3)c([N+](=O)[O-])o2)c1F	> 64	> 64	> 64	
NC(=O)c1c(F)ccc(O[C@@H](CO)c2nc(-c3ccc(C(F)(F)F)cc3)c(Br)o2)c1F	64 (≈ 126 µM)	16 (≈ 31.5 µM)	16 (≈ 31.5 µM)	
NC(=O)c1c(F)ccc(OC(CCO)c2nc(-c3ccc(C(F)(F)F)cc3)c(Br)o2)c1F (racemic)		0.5 (≈ 0.959 µM)	0.5 (≈ 0.959 µM)	
NC(=O)c1c(F)ccc(OCc2nc(-c3ccc(Cl)cc3)co2)c1F	> 64	4 (≈ 11 µM)	4 (≈ 11 µM)	
NC(=O)c1c(F)ccc(OC(c2cccnc2)c2nc(-c3ccc(Cl)cc3)c(Br)o2)c1F (racemic)		4 (≈ 7.68 µM)	4 (≈ 7.68 µM)	

— ChEMBL document CHEMBL3098047, “Design, synthesis and structure-activity relationships of substituted oxazole-benzamide antibacterial inhibitors of FtsZ” (Bioorg Med Chem Lett, 2014)
